Activity calls are given as the source filed them. No cut-off for these calls is given here.

The target in assay [1] is T1, Protein-S-isoprenylcysteine O-methyltransferase (Homo sapiens, UniProt O60725). The assay can be described thus: Activity at His-tagged human Icmt membrane protein over-expressed in Saccharomyces cerevisiae 2766 using [14C]-SAM as substrate at 25 uM by scintillation counting.
The target of assay [2] is T1, Protein-S-isoprenylcysteine O-methyltransferase. The assay can be described thus: Inhibition of His-tagged human Icmt membrane protein over-expressed in Saccharomyces cerevisiae 2766 using [14C]-SAM and N-acetyl-S-farnesyl-l-cysteine as substrate measured after 30 mins by scintillation counting.
The target is the same in assay [3]. Kind of assay: Inhibition of His-tagged human Icmt membrane protein over-expressed in Saccharomyces cerevisiae 2766 using [14C]-SAM and N-acetyl-S-farnesyl-l-cysteine as substrate at 10 uM preincubated on ice and measured after 30 mins by scintillation counting.
Assay [4] has the same target. Kind of assay: Competitive inhibition of His-tagged human Icmt membrane protein over-expressed in Saccharomyces cerevisiae 2766 using [14C]-SAM and N-acetyl-S-farnesyl-l-cysteine as substrate measured after 30 mins by scintillation counting. The gist of the method: (§1)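 Mode of inhibition: AFC concentration varied at fixed inhibitor levels in the His-hIcmt vapor diffusion assay (14C-SAM, 30 °C, 30 min). Three trials per inhibitor concentration were averaged and plotted as Lineweaver-Burk. KIC and KIU were derived from IC50 by Cheng–Prusoff as adapted by Cer et al.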

Assay [5] shares this target. Kind of assay: Noncompetitive inhibition of His-tagged human Icmt membrane protein over-expressed in Saccharomyces cerevisiae 2766 using [14C]-SAM and N-acetyl-S-farnesyl-l-cysteine as substrate measured after 30 mins by scintillation counting. The gist of the method: as §1
Assay [6] shares this target. The assay can be described thus: Inhibition of Icmt in TCR-stimulated human Jurkat T cells assessed as inhibition of Ras-mediated Erk activation at 25 uM after 24 hrs by immunoblot analysis relative to control. In kind it is cell-based. The gist of the method:
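Jurkat cells were treated 24 h with compound (25 μM), vehicle or simvastatin (36.7 μM), then held with anti-CD-3ε (20 μg/mL) 15 min on ice and stimulated 10 min at 37 °C. Triton lysates were run on 6–15% gels and immunoblotted for phospho-Erk, with GAPDH as loading control. Bands were quantified by densitometry relative to control; three independent experiments.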
On the technique in general: In western blotting, separated proteins are transferred to a membrane and probed.

The target is the same in assay [7]. Kind of assay: Inhibition of Icmt-mediated GFP-K-Ras membrane localization in human Jurkat T cells at 0.1 uM after 24 hrs by fluorescent microscopic analysis. Format: cell-based. The gist of the method:
(§2)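 Jurkat E6.1 cells were electroporated with 20 μg GFP-K-Ras, then treated 24 h at 37 °C with DMSO, simvastatin (20 μM) or compound (0.1, 1, 10 μM). Cells were put on polylysine coverslips, fixed in 3% formaldehyde and viewed by fluorescence microscopy. Localization was scored visually as normal, partial or complete mislocalization in random fields of 100 cells; three independent experiments.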

The target is the same in assay [8]. Kind of assay: Inhibition of Icmt in TCR-stimulated human Jurkat T cells assessed as inhibition of Ras activation at 25 uM after 24 hrs by immunoblot analysis. Format: cell-based. Put shortly:
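Jurkat cells were treated 24 h with compound (25 μM), vehicle or simvastatin (36.7 μM), then held with anti-CD-3ε (20 μg/mL) 15 min on ice and stimulated 10 min at 37 °C. GTP-Ras was pulled down from NP40 lysates on GST-RBD glutathione beads (30 min, 4 °C) and immunoblotted with anti-pan-Ras. Bands were quantified by densitometry; three independent experiments.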

Assay [9] shares this target. The assay can be described thus: Inhibition of Icmt-mediated GFP-K-Ras membrane localization in human Jurkat T cells at 10 uM after 24 hrs by fluorescent microscopic analysis. In kind it is cell-based. The gist of the method: as §2

T1 sequence (O60725 whole entry): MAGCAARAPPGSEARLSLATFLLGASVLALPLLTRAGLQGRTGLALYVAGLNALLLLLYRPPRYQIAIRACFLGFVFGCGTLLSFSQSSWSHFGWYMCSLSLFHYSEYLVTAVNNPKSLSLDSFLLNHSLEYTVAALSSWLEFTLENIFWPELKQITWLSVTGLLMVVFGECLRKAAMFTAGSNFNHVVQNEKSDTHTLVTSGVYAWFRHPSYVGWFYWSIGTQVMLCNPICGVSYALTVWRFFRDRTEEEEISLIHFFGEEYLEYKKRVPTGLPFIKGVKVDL

The term IC50 denotes the concentration that gives 50% inhibition. Consider `CC(C)=CCC/C(C)=C/CC/C(C)=C/CSC[C@H](NC(=O)c1ccc(Oc2ccccc2)cc1)C(=O)O`, for which, in [1], the outcome was inactive. The IC50 in [2] (read-out: IC50) came out at 63 µM.
For orientation: inhibition means the change of the read-out against control, counted positive when it falls. In the case of `CC(C)=CCC/C(C)=C/CC/C(C)=C/CSC[C@H](NC(=O)c1ccccc1OCc1ccccc1)C(=O)O`, the result in [1] was inactive. Moreover, the IC50 in assay [2] (read-out: IC50) worked out at 13.4 µM. The inhibition result in assay [3] was “Active”.
For `CC(C)=CCC/C(C)=C/CC/C(C)=C/CSC[C@H](NC(=O)c1ccccc1COc1ccccc1)C(=O)O`, in assay [1], the outcome was inactive. Also, in assay [2] (read-out: IC50), the IC50 is 75 µM. Further, the inhibition result in assay [3] was “Active”.
Turning to `CC(C)=CCC/C(C)=C/CC/C(C)=C/CSC[C@H](NC(=O)c1cccc(Oc2ccccc2)c1)C(=O)O`, in assay [1], the result was inactive. Moreover, in assay [2] (read-out: IC50), the IC50 came to 22.6 µM.
For `CCCCCCCCCCCSC[C@H](NC(=O)c1ccccc1Oc1ccccc1)C(=O)O`, the result in [1] was inactive. Further, in assay [2] (read-out: IC50), the IC50 is 210 µM. Further, the inhibition result in assay [3] was “Active”.
`CC(C)=CCC/C(C)=C/CC/C(C)=C/CSC[C@H](NC(=O)c1ccccc1Cc1ccccc1)C(=O)O`: the outcome in assay [1] was inactive. Besides, the IC50 in [2] (read-out: IC50) was determined as 38 µM. For the same compound, the inhibition entry in assay [3] is “Active”.
On to `CC(=O)N[C@@H](CSC/C=C(\C)CC/C=C(\C)CCC=C(C)C)C(=O)O`, for which the 50% inhibitory concentration (IC50) entry in [2] is reported as “Not Active”.
In assay [4], `CC(C)=CCC/C(C)=C/CC/C(C)=C/CSC[C@H](NC(=O)c1ccccc1Oc1ccccc1)C(=O)O` showed a Kic of 1.4 µM. The same compound returned a Kiuc in assay [5] of 4.8 µM. Besides, the IC50 in assay [2] (read-out: IC50) was 6.2 µM.
Regarding `CC(C)=CCC/C(C)=C/CC/C(C)=C/CSC[C@H](NC(=O)c1cccc2c1oc1ccccc12)C(=O)O`, in assay [1], the result was inactive. For the same compound, the IC50 in [2] (read-out: IC50) worked out at 58 µM. Moreover, the inhibition result in [3] was “Active”.
On to `CC(C)=CCC/C(C)=C/CC/C(C)=C/CSC[C@@H](NC(=O)c1ccccc1Oc1ccccc1)C(=O)O`, for which, in assay [1], the outcome was inactive. Besides, the IC50 in assay [2] (read-out: IC50) amounted to 7.8 µM. Moreover, the inhibition entry in assay [3] is “Active”.
In the case of `CC(C)=CCC/C(C)=C/CC/C(C)=C/CC/C(C)=C/CSC[C@H](NC(=O)c1ccccc1Oc1ccccc1)C(=O)O`, the result in assay [1] was inactive. In addition, in [2] (read-out: IC50), the IC50 is 38 µM.
Consider `CC(C)=CCC/C(C)=C/CC/C(C)=C/CSC[C@H](NC(=O)c1ccccc1COCc1ccccc1)C(=O)O`, for which the outcome in [1] was inactive. Further, the IC50 in assay [2] (read-out: IC50) stood at 49 µM. In addition, in [3], the inhibition entry was “Active”.
`CC(C)=CCC/C(C)=C/CC/C(C)=C/CSC[C@H](NC(=O)c1ccccc1Sc1ccccc1)C(=O)O`: the outcome in [1] was inactive. Besides, the 50% inhibitory concentration (IC50) in assay [2] (read-out: IC50) came out at 14.7 µM. In addition, in assay [3], the inhibition entry is “Active”.
In assay [4], `CC(C)=CC/C(=C/CSC[C@H](NC(=O)c1ccccc1Oc1ccccc1)C(=O)O)CCc1ccc(-c2ccccc2)cc1` came in with a Kic of 0.5 µM. The fold change (FC) in [6] turned out to be 3. Also, the inhibition worked out at 35% in assay [7] and 75% in [9]. For the same compound, the Kiuc in [5] was 1.9 µM. In addition, in assay [2] (read-out: IC50), the IC50 was 2.5 µM. In addition, in [8], the inhibition result is “Active”.
Consider `CC(C)=CCC/C(C)=C/CC/C(C)=C/CSC[C@@H](C(=O)O)N(C)C(=O)c1ccccc1Oc1ccccc1`, for which, in assay [1], the result was inactive. Besides, in assay [2] (read-out: IC50), the IC50 was determined as 6.7 µM. Further, in assay [3], the inhibition entry was “Active”.
